Source: paper PMC11892687 (Bioorganic & medicinal chemistry letters, 2017)

Key:
Jurkat cells = assay: Anti-proliferative activity in Jurkat cells; assay type: cell-based; settings: Homo sapiens, read-out: IC50 (cytotoxic, anti-proliferative activity)
[1] = system: panel of 468 human wild-type and mutant kinases; assay: KINOMEscan kinase profiling, panel of 468 kinases; assay type: binding; settings: KINOMEscan at 1 μM compound concentration
LRRK2 = LRRK2 (Homo sapiens, UniProt Q5S007); assay: Biochemical assay LRRK2
LRRK2, sequence (Q5S007 whole entry, species assumed): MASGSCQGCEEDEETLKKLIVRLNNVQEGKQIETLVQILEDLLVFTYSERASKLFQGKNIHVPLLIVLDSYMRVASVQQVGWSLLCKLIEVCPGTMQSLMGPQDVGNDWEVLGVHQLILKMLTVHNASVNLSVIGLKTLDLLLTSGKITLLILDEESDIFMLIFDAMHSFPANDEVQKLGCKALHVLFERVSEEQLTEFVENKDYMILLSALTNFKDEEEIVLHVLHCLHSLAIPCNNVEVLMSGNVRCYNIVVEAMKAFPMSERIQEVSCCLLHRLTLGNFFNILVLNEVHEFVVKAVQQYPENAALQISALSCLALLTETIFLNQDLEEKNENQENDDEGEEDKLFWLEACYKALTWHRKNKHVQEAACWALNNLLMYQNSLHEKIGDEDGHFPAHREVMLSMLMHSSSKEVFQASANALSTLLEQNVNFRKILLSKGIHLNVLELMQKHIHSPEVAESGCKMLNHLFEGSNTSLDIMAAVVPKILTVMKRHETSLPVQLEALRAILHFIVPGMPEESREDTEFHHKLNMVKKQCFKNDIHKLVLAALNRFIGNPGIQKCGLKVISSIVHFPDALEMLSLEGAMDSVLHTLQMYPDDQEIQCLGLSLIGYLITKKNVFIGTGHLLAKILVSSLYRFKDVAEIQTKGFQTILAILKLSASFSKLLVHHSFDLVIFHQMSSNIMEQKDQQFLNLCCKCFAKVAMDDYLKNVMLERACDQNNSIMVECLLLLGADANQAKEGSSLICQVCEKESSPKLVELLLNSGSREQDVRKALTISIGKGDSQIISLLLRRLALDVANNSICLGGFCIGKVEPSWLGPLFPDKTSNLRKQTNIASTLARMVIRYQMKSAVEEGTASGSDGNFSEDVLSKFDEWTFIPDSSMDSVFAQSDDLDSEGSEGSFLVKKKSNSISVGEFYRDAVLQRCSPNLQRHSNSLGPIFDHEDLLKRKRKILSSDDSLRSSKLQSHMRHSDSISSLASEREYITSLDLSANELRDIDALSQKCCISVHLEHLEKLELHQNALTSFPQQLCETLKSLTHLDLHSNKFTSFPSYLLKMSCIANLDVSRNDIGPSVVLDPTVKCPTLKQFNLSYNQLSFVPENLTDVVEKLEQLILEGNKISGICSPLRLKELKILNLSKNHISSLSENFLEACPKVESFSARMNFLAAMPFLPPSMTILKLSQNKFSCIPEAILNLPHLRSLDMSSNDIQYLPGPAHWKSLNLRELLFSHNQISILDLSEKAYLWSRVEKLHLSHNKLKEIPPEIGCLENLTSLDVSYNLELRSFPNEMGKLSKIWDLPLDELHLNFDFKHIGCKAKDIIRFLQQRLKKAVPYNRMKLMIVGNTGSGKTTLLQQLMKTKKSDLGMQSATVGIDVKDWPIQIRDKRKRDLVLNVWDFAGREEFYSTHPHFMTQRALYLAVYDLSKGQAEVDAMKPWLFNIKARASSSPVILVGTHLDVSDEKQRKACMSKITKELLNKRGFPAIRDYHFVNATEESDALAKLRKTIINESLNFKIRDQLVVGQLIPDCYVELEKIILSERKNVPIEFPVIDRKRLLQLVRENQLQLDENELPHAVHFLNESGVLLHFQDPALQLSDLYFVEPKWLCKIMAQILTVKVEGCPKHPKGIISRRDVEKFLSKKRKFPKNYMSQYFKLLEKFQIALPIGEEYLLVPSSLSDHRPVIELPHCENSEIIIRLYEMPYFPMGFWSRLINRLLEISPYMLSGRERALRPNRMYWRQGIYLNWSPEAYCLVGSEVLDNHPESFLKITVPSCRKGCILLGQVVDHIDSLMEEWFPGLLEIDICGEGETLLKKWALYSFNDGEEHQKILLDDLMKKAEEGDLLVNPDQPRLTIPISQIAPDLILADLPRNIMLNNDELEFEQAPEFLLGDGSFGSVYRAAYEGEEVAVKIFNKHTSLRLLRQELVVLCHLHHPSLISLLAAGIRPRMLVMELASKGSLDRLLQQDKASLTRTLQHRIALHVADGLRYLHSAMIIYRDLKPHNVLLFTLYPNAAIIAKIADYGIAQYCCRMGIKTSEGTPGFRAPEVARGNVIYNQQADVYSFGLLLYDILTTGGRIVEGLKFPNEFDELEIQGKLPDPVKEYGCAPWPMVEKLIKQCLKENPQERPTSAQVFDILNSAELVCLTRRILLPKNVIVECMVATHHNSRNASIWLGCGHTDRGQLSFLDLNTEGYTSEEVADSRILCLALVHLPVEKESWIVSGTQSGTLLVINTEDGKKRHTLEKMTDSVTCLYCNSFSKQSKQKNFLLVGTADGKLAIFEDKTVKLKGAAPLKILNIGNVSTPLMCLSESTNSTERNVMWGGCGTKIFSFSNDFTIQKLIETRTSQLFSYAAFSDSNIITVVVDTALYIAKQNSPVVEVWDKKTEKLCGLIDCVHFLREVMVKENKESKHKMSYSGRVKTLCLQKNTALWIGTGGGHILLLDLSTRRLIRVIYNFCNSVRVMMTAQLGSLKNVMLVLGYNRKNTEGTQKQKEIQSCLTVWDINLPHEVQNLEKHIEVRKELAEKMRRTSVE

BRD4 = BRD4 (Homo sapiens, UniProt O60885); assay: Biochemical assay BRD4
[2] = target: T1, recombinant purified Aurora A protein (Homo sapiens, UniProt O14965); assay: LC-MS/MS covalent labeling of recombinant Aurora A; assay type: binding; settings: compound at 10 fold excess with recombinant purified Aurora A
T1 sequence (O14965 1-403): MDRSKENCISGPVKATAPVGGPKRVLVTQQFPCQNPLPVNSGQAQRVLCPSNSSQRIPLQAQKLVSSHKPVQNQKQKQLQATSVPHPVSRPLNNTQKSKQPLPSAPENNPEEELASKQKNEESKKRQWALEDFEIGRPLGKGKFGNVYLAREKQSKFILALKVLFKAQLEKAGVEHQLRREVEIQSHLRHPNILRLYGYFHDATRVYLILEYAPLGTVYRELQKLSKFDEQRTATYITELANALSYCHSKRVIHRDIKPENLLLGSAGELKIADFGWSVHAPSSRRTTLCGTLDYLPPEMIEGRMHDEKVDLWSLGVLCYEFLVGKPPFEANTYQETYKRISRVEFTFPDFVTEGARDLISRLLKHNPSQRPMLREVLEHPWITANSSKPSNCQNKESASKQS

HCT116 cells = assay: FACS cell cycle analysis in HCT116 cells; assay type: cell-based, human; settings: 48 h, 500 nM compound
HEK293 = assay: Cell Titer Glo cell viability assay HEK293; assay type: cell-based; settings: Homo sapiens, HEK293, 72 h, read-out: HEK293 IC50
Method in brief: (§1)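 Cells from a human cancer line panel were treated with the test compound across a dose-response series.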

PC3 = assay: Cell Titer Glo cell viability assay PC3; assay type: cell-based; settings: Homo sapiens, PC-3, 72 h, read-out: PC3 IC50
Method in brief: as §1

ABL1 Y253F = ABL1 Y253F (Homo sapiens, UniProt P00519, Y253F); assay: Biochemical kinase assay ABL1 Y253F
HCT116 = assay: Cell Titer Glo cell viability assay HCT116; assay type: cell-based; settings: Homo sapiens, HCT-116, 72 h, read-out: HCT116 IC50
Method in brief: as §1

Row | Structure (SMILES) | IC50 (Jurkat cells) [nM] | kinome-wide selectivity [1] | activity against LRRK2 (LRRK2) | activity against BRD4 (BRD4) | labeling of Aurora A by LC-MS/MS [2] | effect on cell cycle (FACS) (HCT116 cells) | IC50 (HEK293) [nM] | IC50 (PC3) [nM] | IC50 (ABL1 Y253F) [nM] | IC50 (HCT116) [nM]
1 | C=CC(=O)Nc1ccc(C(=O)Nc2ccc(Nc3ncc4c(n3)N(C)c3ccc(C)cc3C(=O)N4C)cc2)cc1 [compound 1] | 370 | exclusively on-target activity | inactive | inactive | no labeling | failed cytokinesis and accumulation of cells that contain 4N DNA (polyploidy) | 250 ± 48 | 990 ± 1500 |  | 
2 | CCOC(=O)c1[nH]cc2c1NC1=C(C(=O)CCC1)[C@H]2c1cccc(Oc2nc3ccccc3[nH]2)c1 [SAR156497, reference compound] |  |  |  |  |  | failed cytokinesis and accumulation of cells that contain 4N DNA (polyploidy) |  |  |  | 
3 | CCC(=O)Nc1ccc(C(=O)Nc2ccc(Nc3ncc4c(n3)N(C)c3ccc(C)cc3C(=O)N4C)cc2)cc1 [compound 2] |  |  | inactive | inactive |  |  | ~100 | ~100 | > 10000 | ~100
